Data set [1] is filed under the species Rattus norvegicus. In words: Antidiuretic activity in rat. It is filed as functional, Urine.
Data set [2] is filed under the species Rattus norvegicus. The data set can be described thus: Vasopressor activity in rat. It is filed as organism-based. To be noted: in vivo.
Data set [3] can be described thus: Retardation factor of the compound by silica gel thin-layer chromatography.
For data set [4], the target named is T1, Oxytocin receptor (Rattus norvegicus) (UniProt P70536).
T1 sequence (whole entry): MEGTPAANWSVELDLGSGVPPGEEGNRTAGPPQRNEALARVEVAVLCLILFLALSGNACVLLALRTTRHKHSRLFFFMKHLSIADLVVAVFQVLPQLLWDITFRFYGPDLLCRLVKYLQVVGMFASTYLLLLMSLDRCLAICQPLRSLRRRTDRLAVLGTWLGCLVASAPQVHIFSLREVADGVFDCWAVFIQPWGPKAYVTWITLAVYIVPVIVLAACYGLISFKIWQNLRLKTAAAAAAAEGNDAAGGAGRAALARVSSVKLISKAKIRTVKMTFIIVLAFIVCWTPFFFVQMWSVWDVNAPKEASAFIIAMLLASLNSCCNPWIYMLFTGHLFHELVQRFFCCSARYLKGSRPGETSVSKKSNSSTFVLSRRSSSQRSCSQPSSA
The data set can be described thus: Activity at oxytocin receptor in rat uterus. It is filed as tissue-based.

Data set [5] addresses T1, Oxytocin receptor (Rattus norvegicus). The data set can be described thus: Activity at oxytocin receptor in rat uterus in presence of Mg2+. It is filed as tissue-based.
Data set [6] is filed under the species Rattus norvegicus. In words: Ratio of antidiuretic activity in rat to vasopressor activity in rat. More on the design: species or system Urine. A digest of the protocol:
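Antidiuretic and vasopressor potencies were each expressed in units/mg from rat assays. The A/P value is the antidiuretic potency divided by the vasopressor potency.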

Structures are written as SMILES. Positions of bridges follow the written chain, without caps; N, C: chain ends. Non-standard residues stand in square brackets, D forms with d. Residues, ends and D or L forms follow the SMILES beside them. Mpa = O=C(O)CCS

For `C[C@@H](O)[C@@H]1NC(=O)[C@H](Cc2ccccc2)NC(=O)[C@H](Cc2ccc(O)cc2)NC(=O)CCSSC[C@@H](C(=O)N2CCC[C@H]2C(=O)N[C@@H](CCCN=C(N)N)C(=O)NCC(N)=O)NC(=O)[C@H](CC(N)=O)NC1=O`, the Activity is 758 U/mg in the data set filed under Rattus norvegicus [1] and 30 U/mg in the data set filed under Rattus norvegicus [2].

In the case of `C[C@@H](O)[C@@H]1NC(=O)[C@H](Cc2ccccc2)NC(=O)[C@H](Cc2ccc(O)cc2)NC(=O)CCSSC[C@@H](C(=O)N2CCC[C@H]2C(=O)N[C@H](CCCNC(=N)N)C(=O)NCC(N)=O)NC(=O)[C@H](CC(N)=O)NC1=O`, the Activity in the data set listed under Rattus norvegicus [1] is listed as 793 U/mg; in the data set filed under Rattus norvegicus [2] it was less than 0.02 U/mg. Moreover, the Rf in data set [3] is on record as 0.24.

Consider `NC(=O)CC[C@@H]1NC(=O)[C@H](Cc2ccccc2)NC(=O)[C@H](Cc2ccc(O)cc2)NC(=O)[C@@H](N)CSSC[C@@H](C(=O)N2CCC[C@H]2C(=O)N[C@H](CCCN=C(N)N)C(=O)NCC(N)=O)NC(=O)[C@H](CC(N)=O)NC1=O`, for which the Activity in data set [4] turned out to be 0.4 U/mg; in data set [5] it was 1.02 U/mg; in the data set listed under Rattus norvegicus [1], 114 U/mg; in the data set listed under Rattus norvegicus [2] it was 1.1 U/mg. The Ratio in the data set filed under Rattus norvegicus [6] came to 30. This molecule returned a Rf in data set [3] of 0.1.

Regarding `CC(C)[C@@H]1NC(=O)[C@H](Cc2ccccc2)NC(=O)[C@H](Cc2ccc(O)cc2)NC(=O)CCSSC[C@@H](C(=O)N2CCC[C@H]2C(=O)N[C@H](CCCNC(=N)N)C(=O)NCC(N)=O)NC(=O)[C@H](CC(N)=O)NC1=O` ([Mpa]YFVNCP[dR]G-NH2; disulfide 1-6), the Activity in the data set listed under Rattus norvegicus [1] is given as 1230 U/mg; in the data set filed under Rattus norvegicus [2], less than 0.01 U/mg.

As to `N=C(N)NCCC[C@@H](NC(=O)[C@@H]1CCCN1C(=O)[C@@H]1CSSCCC(=O)N[C@@H](Cc2ccc(O)cc2)C(=O)N[C@@H](Cc2ccccc2)C(=O)N[C@@H](CCC(N)=O)C(=O)N[C@@H](CC(N)=O)C(=O)N1)C(=O)NCC(N)=O` (stereo in doubt; 4), the Activity was 47 U/mg in data set [4] and 66 U/mg in data set [5].

Consider `NC(=O)CC[C@@H]1NC(=O)[C@H](Cc2ccccc2)NC(=O)[C@H](Cc2ccc(O)cc2)NC(=O)CCSSC[C@@H](C(=O)N2CCC[C@H]2C(=O)N[C@H](CCCN=C(N)N)C(=O)NCC(N)=O)NC(=O)[C@H](CC(N)=O)NC1=O` (stereo in doubt; 4) [DESMOPRESSIN], for which the Activity in the data set filed under Rattus norvegicus [1] amounted to 1390 U/mg; in the data set filed under Rattus norvegicus [2] it was 346 U/mg. For the same molecule, the Ratio in the data set listed under Rattus norvegicus [6] is 4. In data set [3], this molecule came in with a Rf of 0.18.

On to `N=C(N)NCCC[C@@H](NC(=O)[C@@H]1CCCN1C(=O)[C@@H]1CSSCCC(=O)N[C@@H](Cc2ccc(O)cc2)C(=O)N[C@@H](Cc2ccccc2)C(=O)N[C@@H](CCC(N)=O)C(=O)N[C@@H](CC(N)=O)C(=O)N1)C(=O)NCC(N)=O` (stereo in doubt; 6), for which the Activity in data set [5] turned out to be 2.9 U/mg.

`NC(=O)CC[C@@H]1NC(=O)[C@H](Cc2ccccc2)NC(=O)[C@H](Cc2ccc(O)cc2)NC(=O)CCSSC[C@@H](C(=O)N2CCC[C@H]2C(=O)N[C@H](CCCN=C(N)N)C(=O)NCC(N)=O)NC(=O)[C@H](CC(N)=O)NC1=O` (stereo in doubt; 6) [DESMOPRESSIN]: the Activity is given as 870 U/mg in the data set filed under Rattus norvegicus [1] and 0.39 U/mg in the data set listed under Rattus norvegicus [2]. For the same molecule, in the data set filed under Rattus norvegicus [6], the Ratio was determined as 80. The Rf in data set [3] was determined as 0.21.

Regarding `N=C(N)NCCC[C@H](NC(=O)[C@@H]1CCCN1C(=O)[C@@H]1CSSC[C@H](N)C(=O)N[C@@H](Cc2ccc(O)cc2)C(=O)N[C@@H](Cc2ccccc2)C(=O)N[C@@H](CCC(N)=O)C(=O)N[C@@H](CC(N)=O)C(=O)N1)C(=O)NCC(N)=O` [VASOPRESSIN], the Activity in data set [5] is 25.5 U/mg; in the data set filed under Rattus norvegicus [1] it was 323 U/mg. For the same molecule, the Ratio in the data set filed under Rattus norvegicus [6] is 1.

(Values after ChEMBL document CHEMBL3272182 (J Med Chem, 1976).)
